Data set [1] has as its system patients with advanced solid malignancies. Nature of the data set: Categorical evaluation of QTc, PR and QRS intervals. Type of data set: in vivo, human. Particulars: of 180 patients. A digest of the protocol: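 Patients received single twice-daily-regimen doses of 80–800 mg, either continuous or intermittent. A 12-lead digital ECG was recorded after at least 10 min semi-supine rest. Triplicate tracings were taken about 5 min apart at each time point and averaged, then read centrally. Thresholds were QTc ≥450, ≥480 and ≥500 ms; ΔQTc ≥30 and ≥60 ms; PR ≥200 ms; and QRS ≥110 ms.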

Data set [2] is described as follows: Plasma pharmacokinetics of capivasertib. It is filed as in vivo, human.
Data set [3] has as its system patients with advanced solid malignancies. Nature of the data set: Exploratory graphical analysis of model assumptions. Type of data set: in vivo, human. A digest of the protocol: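 Before modelling, first-dose paired data were plotted to check four assumptions: no drug effect on heart rate; a suitable HR correction (RR versus uncorrected QT, QTcF and QTcB); no hysteresis (mean ΔQTcF against concentration, joined in time order per dose); and linearity (loess smooth, linear regression, binned means). Sampling was at baseline, 1, 2, 6 and 24 h (escalation/expansion) or at baseline, 2 and 4–6 h (mutation cohorts).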

A further data set relates to patients. The conditions noted are these: available clinical data; cited from earlier work.
The subject of data set [4] is patients with advanced solid malignancies. It is filed as in vivo, human. Particulars: linear mixed-effects model parameter estimate. The method in brief: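 The model was a prespecified linear mixed-effects structure for placebo-free oncology trials. It regressed baseline-adjusted QTcF on plasma concentration, with random intercept and slope, plus a fixed effect for baseline QTcF centred on the overall baseline mean. Fitting used restricted maximum likelihood, assuming normal random effects and residuals. Only first-dose data were used (503 time-matched points, 180 patients). Fit was checked with goodness-of-fit plots.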

“And” between values parts separate entries of the source, which are not always exact repeats. Equal entries are not always repeated.

Results on one molecule are retold here after PMC9292875 (British Journal of Clinical Pharmacology, 2021).

On to `NC1(C(=O)N[C@@H](CCO)c2ccc(Cl)cc2)CCN(c2ncnc3[nH]ccc23)CC1` [capivasertib, 4‐amino‐N‐[(1S)‐1‐(4‐chlorophenyl)‐3‐hydroxypropyl]‐1‐(7H‐pyrrolo[2,3‐d]pyrimidin‐4‐yl)piperidine‐4‐carboxamide], for which, in data set [1] (doses from 80 mg to 800 mg), the “Patients with QRS ≥ 110 ms” value worked out at 5.0%. In data set [1] (single doses 80-800 mg), the “Patients with QTcF ≥ 480 ms” value is “No patients” and the “Patients with ΔQTcF ≥ 60 ms” value is on record as “No patients”. Besides, the Drug accumulation result in data set [2] (4 days on/3 days off intermittent schedule) was “less than twofold”. In addition, in data set [2] (after first dose), the “Time at which Cmax was reached after dosing” value is reported as “approximately 2 hours”. In data set [3] (after administration of first dose), the “Time to maximum ΔQTcF” value is at most 2 h. Besides, the “ΔHR (change in heart rate)” value in data set [3] (after first dose, small decrease at 1 hour, not dose-dependent) is at most 10 beats per minute. For the same molecule, in data set [3] (in vivo), the “Time delay between concentration and ΔQTcF (hysteresis plots)” value is reported as “No evidence of a time‐delay”. Besides, the “Reports of serious cardiac events or ECG changes” value in the data set on patients is on record as “no reports of sudden death, torsades de pointes, seizures or electrocardiogram (ECG) changes that were considered serious”. Besides, in data set [4], the “ɛ Residual variability” value was 6.452 ms; the “η0 Random effect for intercept” value is 5.350 ms; the “θ0 Intercept” value is -0.269 ms; the “θ1 Slope of capivasertib concentration vs ΔQTcF” value is 0.003 ms/(ng/mL) and 0.00337 ms/(ng/mL). In data set [4], the “θ2 Impact of baseline QTcF on ΔQTcF” value is −0.119.
